Assay outcomes from PubChem.
This is a sample that favours compounds with a hit; in the whole collection about 2.9% have one here.
MC4R barr agon: activates human MC4R beta-arrestin recruitment; U2OS MC4R beta-arrestin complementation, luminescence; percent of melanotan II response, DMSO zero; 0.98% of 360,000 active; AID 540308; P32245; activation, % at 8.9 µM;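 active means activation above a per-plate cutoff, the mean activation of sample wells on that plate plus 3 SD, cut at about 8% in these data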
Target sequence (P32245 whole entry, looked up): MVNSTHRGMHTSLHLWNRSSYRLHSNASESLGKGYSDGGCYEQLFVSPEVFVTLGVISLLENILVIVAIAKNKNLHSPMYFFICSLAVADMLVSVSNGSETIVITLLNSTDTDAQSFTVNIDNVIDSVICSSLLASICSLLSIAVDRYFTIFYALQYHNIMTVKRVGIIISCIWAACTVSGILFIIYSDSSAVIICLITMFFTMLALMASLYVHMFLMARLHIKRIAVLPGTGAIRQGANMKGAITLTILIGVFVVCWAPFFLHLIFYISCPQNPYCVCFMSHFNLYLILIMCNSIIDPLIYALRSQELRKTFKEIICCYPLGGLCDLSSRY
H9c2 TAG inh: reduces triacylglycerol accumulation in H9c2 cells | Nile Red lipid (TAG) fluorescence; cells loaded with 200 µM oleic acid | inhibition, % at 12.5 µM | 0.66% of 230,000 active;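 active means pattern-corrected inhibition of lipid staining of at least 50% with the nuclear-stain viability signal not falling by more than 50%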;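 further: 0% = DMSO wells and 100% = triacsin C control wells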
Efflux pump mplx: inhibitors of Candida antifungal efflux pumps expressed in yeast; S. cerevisiae Candida pump triplex, Nile Red efflux; inhibition, % at 10 µM; 0.44% of 330,000 active;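 active means plate passing quality check with inhibition over a set limit, or well fluorescence over plate mean plus 4 SD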;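 further: Nile Red retained in pooled yeast measured as flow cytometry median fluorescence; 0% = buffer negative control and 100% = Enniatin B positive control; higher means more Nile Red kept so more efflux inhibition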
Calb FLC: C. albicans growth modulation with fluconazole; C. albicans CaCi-2 + fluconazole, Alamar Blue growth, 48 h; growth inhibition, % (test concentration not listed); 0.57% of 300,000 active; AID 1979;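 active means growth inhibition above about 58% in most replicates, limit read from the data, passing the limit was not always enough; inconclusive means exactly half the replicates above a set limit; inactive means most replicates below a set limit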;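 further: all wells also contain fluconazole at 8 µg/ml as a sub-toxic cotreatment; 0% = median of DMSO wells and 100% = median of geldanamycin control wells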
GalR3 antag: antagonists of human GalR3. O60755. HEK293 GalR3-CNG cAMP membrane potential fluorescence; galR3 body fused to GalR1 C-terminus. inhibition, % at 3 µM. 0.44% of 360,000 active. AID 651719;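 active means inhibition above the screen-wide average plus 3 SD, cut at about 13% in these data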;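 further: forskolin and galanin both at EC90 stimulate the cells; cAMP rise reported by CNG channel membrane potential dye signal; 0% = forskolin plus galanin with DMSO and 100% = forskolin alone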
Target sequence (O60755 1-299 limits assumed): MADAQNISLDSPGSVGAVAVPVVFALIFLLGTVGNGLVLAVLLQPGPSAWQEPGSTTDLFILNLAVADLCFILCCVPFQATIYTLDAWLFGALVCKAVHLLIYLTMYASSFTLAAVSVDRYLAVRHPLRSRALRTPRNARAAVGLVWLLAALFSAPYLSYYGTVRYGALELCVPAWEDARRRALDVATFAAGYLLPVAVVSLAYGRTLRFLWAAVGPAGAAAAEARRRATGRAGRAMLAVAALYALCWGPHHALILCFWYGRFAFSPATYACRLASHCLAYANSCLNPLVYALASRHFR
MC4R antag cAMP: antagonists of human melanocortin 4 receptor (MC4R); MC4R-expressing cells, MTII-stimulated cAMP, LANCE TR-FRET; 0.48% of 360,000 active; inhibition, % at 6.5 µM; P32245;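 active means inhibition above its plate's cutoff, the mean of tested wells on that plate plus 3 SD, cut at about 29% in these data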;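 further: 0% = Melanotan II alone and 100% = Melanotan II plus saturating MCL0020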
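Test system: U2OS cells stably expressing human melanocortin 4 receptor (MC4R); also added: Melanotan II challenge; compound: 6.5 µM single dose; timing: 30-min compound preincubation, 1-h Melanotan II challenge, 1-h detection, room temperature; signal: Eu-cAMP/anti-cAMP TR-FRET, emission 671 nm; repeats: one well per compound, no replicates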
TAG conf: triacylglycerol accumulation inhibition, confirmation; 71% of 990 active; inhibition, % at 12.5 µM; H9c2 lipid accumulation, Nile Red fluorescence; cells loaded with 200 µM oleic acid; shares compounds with H9c2 TAG inh;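 active means mean inhibition across replicates of 40% or more; inactive means mean inhibition below 40%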;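 further: plate controls were DMSO only wells for no effect and Triacsin C treated wells for full effect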
The depositor's hits bear a star; ? = inconclusive; / = no result shown.

SMILES	MC4R barr agon	H9c2 TAG inh	Efflux pump mplx	Calb FLC	GalR3 antag	MC4R antag cAMP	TAG conf
CC(C)(C)c1ccc(CC(=O)N2CCC2(C)C(=O)NS(=O)(=O)c2ccc(Cl)cc2)cc1 (stereo not given)	-1.4	8.8	/	/	-5.6	10.2	/
CC(=O)Nc1nnc(SCc2cc(=O)c(OC(=O)c3ccccc3)co2)s1	-0.8	0.1	0.0	0.1	-6.8	11.7	/
Cc1[nH]c2ccccc2c1CC(=O)Nc1ccc(N(C)c2cccnc2)c(-c2ccc(F)c(F)c2)c1	/	/	/	/	-3.5	/	/
CC(C)(C)c1csc(NNC(=O)c2ccc(Br)cc2)n1	0.1	54.6*	0.0	-15.6	3.9	7.1	11.7
CO/N=C\CC(=O)Nc1ccc(Oc2ccccc2)cc1	-0.3	60.9*	-0.1	-38.4	-2.2	-9.1	81.5*
CCOc1cc2[nH]c(=O)n(CCCCC(=O)N3CCCCCC3)c(=O)c2cc1OCC	0.5	63.1*	0.1	?	-3.8	2.4	35.0
Cc1cccc(NC(=O)c2nc[nH]c2C(=O)NCCCCCCNC(=O)c2[nH]cnc2C(=O)Nc2cccc(C)c2)c1	-1.4	75.6*	0.4	/	-2.8	0.7	-2.2
CCC(C)Nc1nc(-c2cccc(OC)c2O)nc2ccccc12 (stereo not given)	0.6	57.5*	-0.1	-5.2	-6.4	17.5	44.0*
COc1cc(CNc2ncnc3c2ncn3[C@H]2CN(Cc3ccc(Cl)cc3)C[C@@H](CO)O2)cc(OC)c1OC	-0.1	-1.3	/	/	-2.5	6.1	/
COc1ccc(-c2csc(-c3cccs3)n2)c(OC)c1	-1.7	-15.3	-0.1	37.5	-4.4	5.2	/
COc1ccc(C(=O)NC2CC(C)(C)NC(C)(C)C2)cc1S(=O)(=O)N1CCOCC1	-1.7	-1.6	/	/	-4.4	1.4	/
COc1ccc2sc(-c3ccc(N(C)C)cc3)c(C#CCCO)c2c1	0.1	75.7*	-0.3	/	-3.5	7.9	86.8*
O=C(CCc1c[nH]c2ccccc12)Nc1ccc(Oc2cccnc2)cc1	/	/	/	/	-7.0	/	/
COc1ccc2c(c1)[C@@]1(OCCC=C[C@H]1C)C(=O)N2Cc1ccc(Br)cc1	/	/	/	/	-9.4	/	/
O=c1[nH]c(SCc2c(Cl)cccc2Cl)nc2ccccc12	5.2	-15.8	0.1	0.6	-5.6	12.8	/
COc1ccc(OC)c2sc(N3CCc4ccccc4C3)nc12	-2.3	6.9	0.1	8.9	3.3	-7.2	/
Cc1ccc(S(=O)(=O)N2CC(CO)=CCC2c2ccccc2)cc1 (stereo not given)	/	/	/	/	-4.2	/	/
CC[C@H](C)[C@H](NC(N)=O)C(=O)NCCc1ccc(OC)c(OC)c1	2.5	94.0*	0.1	-1.6	-2.8	4.0	2.5
CC1(C(=O)Nc2ccc3c(c2)OCO3)Cc2c(-c3cccc(C(N)=O)c3)ccnc2O1 (stereo not given)	-1.8	58.6*	/	/	1.4	-20.9	68.8*
CC(=O)N1CCOCCOCCOCC1	-2.3	4.1	0.1	-4.3	3.6	4.4	/
CC(=O)Oc1ccc(S(=O)(=O)c2ccc(OC(C)=O)cc2)cc1	0.2	65.1*	0.0	-11.2	-4.4	1.0	1.5
c1ccc(C2Nc3ccccc3-c3nc4ccccc4n32)nc1 (stereo not given)	-2.3	55.1*	-0.1	1.6	-6.7	-2.8	15.8
Cc1ccnc(N2CCC(C(=O)Nc3ccc(Oc4ccccc4)cc3)CC2)n1	-2.7	52.4*	-0.2	-18.2	-4.1	4.9	14.0
O=C(CC1C[C@H](C(=O)N2CCCCC2)[C@@]2(CCc3ccccc3)c3[nH]c4ccccc4c3CCN2C1=O)NCc1cccc(C(F)(F)F)c1 (stereo not given in full)	-2.0	91.0*	0.2	/	-3.1	0.5	88.0*
COC(=O)c1c(NC(=S)NN2CCN(C)CC2)sc2c1CCC(C)C2 (stereo not given)	0.0	64.8*	-0.2	-15.8	-8.6	5.4	84.3*
SMILES	MC4R barr agon	H9c2 TAG inh	Efflux pump mplx	Calb FLC	GalR3 antag	MC4R antag cAMP	TAG conf
COc1ccc(N=Cc2cc(Cc3ccccc3Cl)cc([N+](=O)[O-])c2O)cc1OC	7.9	/	-0.1	?	/	6.0	/
CN(C)CCNC(=O)c1cccc2ccc(-c3ccc(-c4ccccc4)cc3)nc12	3.2	60.4*	/	/	-11.1	1.6	65.6*
CN(C)CCCn1c(=O)n(CCc2ccccc2)c(=O)c2c3c(sc21)CCCCC3	0.6	54.5*	0.1	1.5	1.0	9.8	50.0*
COc1ccc(NC(=O)C2(C)Cc3c(-c4ccc5c(c4)OCO5)ccnc3O2)cn1 (stereo not given)	-1.7	51.9*	/	/	6.5	-11.4	53.0*
CS(=O)(=O)Oc1ccc2c(c1)O/C(=C\C=C\c1ccccc1)C2=O	0.1	54.3*	0.0	33.7	-2.0	3.8	2.9
COc1ccc2[nH]c3c(c2c1)CCN1C(=O)C(CC(=O)NCc2cccc(C(F)(F)F)c2)C[C@H](C(=O)N2CCCCC2)[C@@]31CCc1ccccc1 (stereo not given in full)	1.0	102.3*	-0.1	/	-2.0	-12.5	90.0*
CC(C)(C)NC(=O)C[C@H]1C[C@H](C(=O)N2CCCCC2)[C@@]2(CCc3ccccc3)c3[nH]c4ccc(Cl)cc4c3CCN2C1=O	-0.9	61.7*	0.1	/	2.2	-3.8	44.9*
COc1ccccc1C(c1c(N)n(C)c(=O)n(C)c1=O)C(C)[N+](=O)[O-] (stereo not given)	-0.1	6.4	0.1	5.9	2.7	25.1	/
O=C(CC1CCCC1)N[C@H](C(=O)N1CCC[C@H]1C(=O)NC1CCCC1)C1CCCCC1	/	/	/	/	-2.2	/	/
COc1ccccc1Cc1c(C(C)(C)C)nc2c(C)cc(Br)cn12	/	/	/	/	-5.6	/	/
CC(C)(C)OC(=O)N(CCc1ccccc1)Cc1ccc(OCc2cccc(NC(=O)/C=C/c3ccccc3)c2)cc1	1.4	50.9*	/	/	-6.1	7.8	65.3*
COc1cc(C(=O)NC(=S)N(C)Cc2ccccc2)cc(OC)c1OC	-0.4	/	0.0	-5.1	-2.0	3.9	/
O=C(NCc1cccc(C(F)(F)F)c1)c1ccc2nc([C@H]3C[C@H](O)[C@@H](CO)O3)[nH]c2c1	1.0	-12.6	/	/	-5.6	4.0	/
COc1ccc(CC(N)c2csc(NC(=O)Nc3ccccc3C(C)C)n2)cc1 (stereo not given)	3.9	57.7*	/	/	-6.9	6.7	41.9*
CN(C)S(=O)(=O)c1ccc(Cl)c(C(=O)NCC2CCCCC2)c1	-1.5	/	0.1	-14.3	2.3	7.8	/
